For one assay, the system named is Bacillus subtilis. The experiment in a line: Antibacterial activity against Bacillus subtilis ATCC 9372 after 24 hrs by broth microdilution method. It is filed as functional. Particulars: ATCC 9372, 24 h. A digest of the protocol:
(§1)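 Broth microdilution run to the standard NCCLS-recommended procedure, applied to all newly synthesized compounds, with a panel that included four Gram-positive strains.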

Assay [1] relates to Staphylococcus aureus. The experiment in a line: Antibacterial activity against Staphylococcus aureus ATCC 25923 after 24 hrs by broth microdilution method. The following applies: ATCC 25923, 24 h. Format: functional. A digest of the protocol:
as §1

Assay [2] concerns Staphylococcus aureus. The experiment in a line: Antibacterial activity against penicillin-resistant Staphylococcus aureus after 24 hrs by broth microdilution method. Format: functional. On the technique in general: Broth dilution looks for growth in wells or tubes with falling amounts of substance.
For assay [3], the system named is Staphylococcus aureus. The experiment in a line: Antibacterial activity against methicillin-resistant Staphylococcus aureus ATCC 43300 after 24 hrs by broth microdilution method. It is filed as functional. Particulars: ATCC 43300, 24 h.
Another assay relates to Escherichia coli. The experiment in a line: Antibacterial activity against Escherichia coli ATCC 25922 after 24 hrs by broth microdilution method. It is filed as functional. The following applies: ATCC 25922, 24 h. A digest of the protocol: as §1
Another assay relates to Klebsiella pneumoniae. The experiment in a line: Antibacterial activity against Klebsiella pneumoniae ATCC 700603 after 24 hrs by broth microdilution method. Particulars: Klebsiella pneumoniae, 700603, 24 h. It is filed as functional. A digest of the protocol: as §1
Assay [4] addresses T1, Cell division protein FtsZ (Bacillus subtilis) (UniProt A5Z1V5).
T1 sequence (whole entry): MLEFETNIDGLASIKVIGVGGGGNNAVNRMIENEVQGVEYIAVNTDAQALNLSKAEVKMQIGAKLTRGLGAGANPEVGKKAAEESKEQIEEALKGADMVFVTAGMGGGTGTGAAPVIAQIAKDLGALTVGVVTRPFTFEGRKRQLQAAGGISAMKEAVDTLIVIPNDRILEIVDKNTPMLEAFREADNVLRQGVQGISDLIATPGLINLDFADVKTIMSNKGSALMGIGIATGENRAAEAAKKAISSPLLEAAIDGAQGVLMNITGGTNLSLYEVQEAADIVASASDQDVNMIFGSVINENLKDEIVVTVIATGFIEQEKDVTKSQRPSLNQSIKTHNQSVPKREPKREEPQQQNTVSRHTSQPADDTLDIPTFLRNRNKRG
The experiment in a line: Inhibition of FtsZ in Bacillus subtilis ATCC 9372 assessed as filamentation.

The target of assay [5] is T2, Cell division protein FtsZ (Staphylococcus aureus) (UniProt P0A031).
T2 sequence (whole entry): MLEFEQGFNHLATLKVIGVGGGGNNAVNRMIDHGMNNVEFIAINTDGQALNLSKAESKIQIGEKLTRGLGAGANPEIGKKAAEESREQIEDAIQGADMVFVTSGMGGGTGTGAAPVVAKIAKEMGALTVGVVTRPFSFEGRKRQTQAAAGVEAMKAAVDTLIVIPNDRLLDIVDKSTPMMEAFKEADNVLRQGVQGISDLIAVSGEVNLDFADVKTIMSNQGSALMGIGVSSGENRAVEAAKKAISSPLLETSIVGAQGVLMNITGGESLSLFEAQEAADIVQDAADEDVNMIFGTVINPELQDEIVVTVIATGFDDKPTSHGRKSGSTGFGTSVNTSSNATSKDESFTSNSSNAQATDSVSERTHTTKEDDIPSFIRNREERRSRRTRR
The experiment in a line: Inhibition of FtsZ in Staphylococcus aureus assessed as ballooning.

For assay [6], the target named is T1, Cell division protein FtsZ (Bacillus subtilis). The experiment in a line: Inhibition of FtsZ in Bacillus subtilis ATCC 9372 assessed as filamentation at 1 ug/ml.

The structures appear in SMILES notation. ≈ marks a conversion by molar mass, not a printed value. Calls of active or inactive are those of the source. No cut-off for these calls is given here. Bounds are passed on as bounds.

With `CCCCC(CC)COc1cccc(-c2n[nH]c(=O)o2)c1` (racemic), the MIC against Bacillus subtilis is 4 µg/mL (≈ 13.8 µM); in the assay on Staphylococcus aureus [1] it was 4 µg/mL (≈ 13.8 µM); in the assay with Staphylococcus aureus [2], 8 µg/mL (≈ 27.6 µM); in the assay with Staphylococcus aureus [3], 8 µg/mL (≈ 27.6 µM); with Escherichia coli, greater than 64 µg/mL; with Klebsiella pneumoniae, 4 µg/mL (≈ 13.8 µM). The inhibition result in assay [4] was “inactive”. For the same compound, the inhibition result in assay [5] was “Active”.
Take `CCCCC(CC)COc1ccc(-c2c[nH]nn2)cc1` (stereo not drawn): the MIC in the assay with Bacillus subtilis is 2 µg/mL (≈ 7.32 µM); in the assay with Staphylococcus aureus [1] it was 4 µg/mL (≈ 14.6 µM); in the assay with Staphylococcus aureus [2], 4 µg/mL (≈ 14.6 µM); in the assay on Staphylococcus aureus [3] it was 4 µg/mL (≈ 14.6 µM); against Escherichia coli it was greater than 64 µg/mL; in the assay with Klebsiella pneumoniae, 4 µg/mL (≈ 14.6 µM). For the same compound, the inhibition entry in assay [4] was “inactive”. The inhibition result in [5] is “Active”.
As for `CCCCC(CC)COc1cccc(-c2c[nH]nn2)c1` (racemic), the MIC against Bacillus subtilis is 2 µg/mL (≈ 7.32 µM); against Staphylococcus aureus [1], 2 µg/mL (≈ 7.32 µM); in the assay with Staphylococcus aureus [2], 4 µg/mL (≈ 14.6 µM); with Staphylococcus aureus [3], 4 µg/mL (≈ 14.6 µM); in the assay with Escherichia coli, greater than 64 µg/mL; against Klebsiella pneumoniae it was 4 µg/mL (≈ 14.6 µM). Moreover, the inhibition result in assay [6] was “inactive”. Besides, the inhibition result in assay [5] is “Active”.
As for `CCCCC(CC)COc1cccc(Cn2cncn2)c1` (racemic), the MIC in the assay on Bacillus subtilis was 16 µg/mL (≈ 55.7 µM); with Staphylococcus aureus [1], 16 µg/mL (≈ 55.7 µM); in the assay with Staphylococcus aureus [2], 32 µg/mL (≈ 111 µM); with Staphylococcus aureus [3], 32 µg/mL (≈ 111 µM); in the assay on Escherichia coli, greater than 64 µg/mL; in the assay on Klebsiella pneumoniae it was 16 µg/mL (≈ 55.7 µM). Moreover, the inhibition result in [4] is “inactive”. The inhibition entry in assay [5] is “Active”.
As for `CCCCC(CC)COc1ccccc1-c1c[nH]nn1` (stereo not drawn), the MIC in the assay with Bacillus subtilis was 8 µg/mL (≈ 29.3 µM); in the assay with Staphylococcus aureus [1] it was 8 µg/mL (≈ 29.3 µM); with Staphylococcus aureus [2], 8 µg/mL (≈ 29.3 µM); in the assay on Staphylococcus aureus [3], 8 µg/mL (≈ 29.3 µM); with Escherichia coli, greater than 64 µg/mL; against Klebsiella pneumoniae, 8 µg/mL (≈ 29.3 µM). The inhibition entry in [4] is “inactive”. Moreover, the inhibition result in [5] was “Active”.
Turning to `CCCCCCCCOc1cccc(-c2c[nH]nn2)c1`, the MIC in the assay on Bacillus subtilis was 2 µg/mL (≈ 7.32 µM); against Staphylococcus aureus [1] it was 4 µg/mL (≈ 14.6 µM); in the assay with Staphylococcus aureus [2] it was 4 µg/mL (≈ 14.6 µM); against Staphylococcus aureus [3], 4 µg/mL (≈ 14.6 µM); in the assay with Escherichia coli, greater than 64 µg/mL; in the assay with Klebsiella pneumoniae, 4 µg/mL (≈ 14.6 µM). The inhibition entry in assay [4] was “inactive”. Further, the inhibition entry in [5] is “Active”.

In general, MIC refers to the least concentration at which growth counts as inhibited. High values mean a less susceptible organism, low ones a more susceptible organism.

The values above are taken from ChEMBL document CHEMBL4184277, “Substitution of terminal amide with 1H-1,2,3-triazole: Identification of unexpected class of potent antibacterial agents” (2018).
